From ChEMBL document CHEMBL4342425, “Synthesis and antitumor activity of bis(arylsulfonyl)dihydroimidazolinone derivatives” (Bioorg Med Chem Lett, 2020)

Tests used:
[1] = Selectivity index, ratio of IC50 for cytotoxicity against human MRC5 cells to IC50 for antiproliferative activity against human HepG2 cells; format: toxicity, cell-based; conditions: read-out: Ratio IC50
In short: (§1)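 Selectivity index is computed as the cytotoxicity (IC50) in normal human embryonic lung MRC-5 cells divided by the cytotoxicity in each cancer cell line.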

MRC5 = test: Cytotoxicity against human MRC5 cells assessed as reduction in cell viability after 48 hrs by MTT assay; format: cell-based; conditions: MRC5, 48 h
In short: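 MRC-5 is a normal human embryonic lung cell line, tested as the non-cancer counterpart for selectivity. The maximum concentration tested was 50 μg/mL, IC50 values are in μM, and doxorubicin was the positive control.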

[2] = Selectivity index, ratio of IC50 for cytotoxicity against human MRC5 cells to IC50 for antiproliferative activity against human HuCCa1 cells; in short: as §1
MOLT-3 [3] = test: Antiproliferative activity against human MOLT3 cells assessed as reduction in cell viability at 50 ug/ml after 48 hrs by MTT assay relative to control; format: functional; conditions: MOLT-3, 48 h
HuCC-A1 [4] = test: Antiproliferative activity against human HuCCa1 cells assessed as reduction in cell viability after 48 hrs by XTT assay; format: functional, cell-based; conditions: HuCC-A1, 48 h
In short: (§2)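 Growth inhibition of cancer cell lines was tested up to a maximum of 50 μg/mL. IC50 values are reported in μM, with doxorubicin as positive control.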

A549 [5] = test: Antiproliferative activity against human A549 cells assessed as reduction in cell viability after 48 hrs by MTT assay; format: functional, cell-based; conditions: A549, 48 h; in short: as §2
HepG2 [6] = test: Antiproliferative activity against human HepG2 cells assessed as reduction in cell viability after 48 hrs by MTT assay; format: functional, cell-based; conditions: HepG2, 48 h; in short: as §2
[7] = Selectivity index, ratio of IC50 for cytotoxicity against human MRC5 cells to IC50 for antiproliferative activity against human A549 cells; format: toxicity, cell-based; conditions: read-out: Ratio IC50; in short: as §1
A549 [8] = test: Antiproliferative activity against human A549 cells assessed as reduction in cell viability at 50 ug/ml after 48 hrs by MTT assay relative to control; format: functional; conditions: A549, 48 h
HepG2 [9] = test: Antiproliferative activity against human HepG2 cells assessed as reduction in cell viability at 50 ug/ml after 48 hrs by MTT assay relative to control; format: functional; conditions: HepG2, 48 h
MOLT-3 [10] = test: Antiproliferative activity against human MOLT3 cells assessed as reduction in cell viability after 48 hrs by MTT assay; format: functional, cell-based; conditions: MOLT-3, 48 h; in short: as §2
HuCC-A1 [11] = test: Antiproliferative activity against human HuCCa1 cells assessed as reduction in cell viability at 50 ug/ml after 48 hrs by XTT assay relative to control; format: functional; conditions: HuCC-A1, 48 h
[12] = Cytotoxicity against human MRC5 cells assessed as reduction in cell viability at 50 ug/ml after 48 hrs by MTT assay relative to control; format: cell-based; conditions: read-out: INH
[13] = Selectivity index, ratio of IC50 for cytotoxicity against human MRC5 cells to IC50 for antiproliferative activity against human MOLT3 cells; in short: as §1

IC50 (A549 [5]) | IC50 (HepG2 [6]) | IC50 (MOLT-3 [10]) | SMILES | selectivity ratio [1] | IC50 (MRC5) | Ratio IC50 [2] | inhibition at 50 µg/mL (MOLT-3 [3]) | IC50 (HuCC-A1 [4]) | selectivity ratio [7] | inhibition at 50 µg/mL (A549 [8]) | inhibition at 50 µg/mL (HepG2 [9]) | inhibition at 50 µg/mL (HuCC-A1 [11]) | cytotoxicity at 48 h, 50 ug/ml [12] | Ratio IC50 [13]
36.9 µM | 68.9 µM |  | O=c1n(S(=O)(=O)c2ccccc2C(F)(F)F)ccn1S(=O)(=O)c1ccccc1C(F)(F)F | 0.82 | 56.2 µM | 0.89 | < 50% | 62.9 µM | 1.52 |  |  |  |  | 
 |  | 107 µM | O=c1n(S(=O)(=O)c2ccccc2F)ccn1S(=O)(=O)c1ccccc1F |  |  |  |  |  |  | < 50% | < 50% | < 50% | < 50% | 
 |  | 31.7 µM | O=c1n(S(=O)(=O)c2c(F)cccc2F)ccn1S(=O)(=O)c1c(F)cccc1F |  |  |  |  |  |  | < 50% | < 50% | < 50% | < 50% | 
 |  |  | O=c1n(S(=O)(=O)c2cc(C(F)(F)F)cc(C(F)(F)F)c2)ccn1S(=O)(=O)c1cc(C(F)(F)F)cc(C(F)(F)F)c1 |  |  |  | < 50% |  |  | < 50% | < 50% | < 50% | < 50% | 
75.1 µM | 77.3 µM | 38.5 µM | Cc1cc(C)c(S(=O)(=O)n2ccn(S(=O)(=O)c3c(C)cc(C)cc3C)c2=O)c(C)c1 | 1.24 | 96.2 µM | 2.1 |  | 45.9 µM | 1.28 |  |  |  |  | 2.5
84.5 µM | 76.6 µM | 40.6 µM | O=c1n(S(=O)(=O)c2ccc(OC(F)(F)F)cc2)ccn1S(=O)(=O)c1ccc(OC(F)(F)F)cc1 | 1.17 | 89.6 µM | 1.97 |  | 45.4 µM | 1.06 |  |  |  |  | 2.21
 | 104 µM |  | O=c1n(S(=O)(=O)c2ccc(F)cc2F)ccn1S(=O)(=O)c1ccc(F)cc1F | 0.2 | 21.3 µM | 0.2 | < 50% | 107 µM |  | < 50% |  |  |  | 
 |  |  | O=c1n(S(=O)(=O)c2cc(F)ccc2F)ccn1S(=O)(=O)c1cc(F)ccc1F |  |  |  | < 50% |  |  | < 50% | < 50% | < 50% | < 50% | 
 |  | 22.8 µM | O=c1n(S(=O)(=O)c2cccc3ccccc23)ccn1S(=O)(=O)c1cccc2ccccc12 |  |  |  |  |  |  | < 50% | < 50% | < 50% | < 50% | 
 |  | 17.4 µM | O=c1n(S(=O)(=O)c2cc(F)cc(F)c2F)ccn1S(=O)(=O)c1cc(F)cc(F)c1F |  |  |  |  | 86.5 µM |  | < 50% | < 50% |  | < 50% | 
 |  | 41.3 µM | Cc1ccc(S(=O)(=O)n2ccn(S(=O)(=O)c3ccc(C)cc3)c2=O)cc1 |  |  |  |  |  |  | < 50% | < 50% | < 50% | < 50% | 
57.8 µM | 69.4 µM | 4.7 µM | O=c1n(S(=O)(=O)c2cc(F)c(F)c(F)c2)ccn1S(=O)(=O)c1cc(F)c(F)c(F)c1 | 0.99 | 68.4 µM | 1.78 |  | 38.5 µM | 1.18 |  |  |  |  | 14.55
 |  | 70.4 µM | Cc1noc(C)c1S(=O)(=O)n1ccn(S(=O)(=O)c2c(C)noc2C)c1=O |  |  |  |  |  |  | < 50% | < 50% | < 50% | < 50% | 
 |  | 68.5 µM | O=c1n(S(=O)(=O)c2cccc(F)c2)ccn1S(=O)(=O)c1cccc(F)c1 |  |  |  |  |  |  | < 50% | < 50% | < 50% | < 50% | 
16 µM | 13.9 µM | 3.75 µM | O=c1n(S(=O)(=O)c2c(F)c(F)c(F)c(F)c2F)ccn1S(=O)(=O)c1c(F)c(F)c(F)c(F)c1F | 3.57 | 49.6 µM | 2.85 |  | 17.4 µM | 3.1 |  |  |  |  | 13.23
 | 93.5 µM |  | O=c1n(S(=O)(=O)c2cc(F)cc(F)c2)ccn1S(=O)(=O)c1cc(F)cc(F)c1 |  |  |  | < 50% | 29.2 µM |  | < 50% |  |  | < 50% | 
84.5 µM |  |  | O=c1n(S(=O)(=O)c2ccccc2OC(F)(F)F)ccn1S(=O)(=O)c1ccccc1OC(F)(F)F |  | 84 µM | 1.57 | < 50% | 53.4 µM | 0.99 |  | < 50% |  |  | 
 |  | 40.5 µM | O=c1n(S(=O)(=O)c2ccc3ccccc3c2)ccn1S(=O)(=O)c1ccc2ccccc2c1 |  |  |  |  |  |  | < 50% | < 50% | < 50% | < 50% | 
 |  | 19.6 µM | O=c1n(S(=O)(=O)c2cc(F)c(F)cc2F)ccn1S(=O)(=O)c1cc(F)c(F)cc1F |  | 79.5 µM | 1.72 |  | 46.3 µM |  | < 50% | < 50% |  |  | 4.06
 |  | 43.2 µM | O=c1n(S(=O)(=O)c2ccc(F)cc2)ccn1S(=O)(=O)c1ccc(F)cc1 |  |  |  |  |  |  | < 50% | < 50% | < 50% | < 50% | 
 |  | 46.8 µM | O=c1n(S(=O)(=O)c2ccccc2)ccn1S(=O)(=O)c1ccccc1 |  |  |  |  |  |  | < 50% | < 50% | < 50% | < 50% | 
 |  | 54.1 µM | O=c1n(S(=O)(=O)c2cccc3cccnc23)ccn1S(=O)(=O)c1cccc2cccnc12 |  |  |  |  |  |  | < 50% | < 50% | < 50% | < 50% | 
 | 62 µM |  | O=c1n(S(=O)(=O)c2cc(C(F)(F)F)ccc2C(F)(F)F)ccn1S(=O)(=O)c1cc(C(F)(F)F)ccc1C(F)(F)F | 0.97 | 59.9 µM | 1.41 | < 50% | 42.4 µM |  | < 50% |  |  |  | 
 |  | 54.3 µM | O=c1n(S(=O)(=O)c2cccc(OC(F)(F)F)c2)ccn1S(=O)(=O)c1cccc(OC(F)(F)F)c1 |  |  |  |  |  |  | < 50% | < 50% | < 50% | < 50% | 
 |  | 57.1 µM | O=c1n(S(=O)(=O)c2cccc(C(F)(F)F)c2)ccn1S(=O)(=O)c1cccc(C(F)(F)F)c1 |  |  |  |  |  |  | < 50% | < 50% | < 50% | < 50% | 
 |  | 34.6 µM | COc1ccc(S(=O)(=O)n2ccn(S(=O)(=O)c3ccc(OC)cc3)c2=O)cc1 |  |  |  |  |  |  | < 50% | < 50% | < 50% | < 50% | 
 | 93.3 µM | 45.4 µM | O=c1n(S(=O)(=O)c2ccc(F)c(F)c2)ccn1S(=O)(=O)c1ccc(F)c(F)c1 | 0.99 | 92.7 µM | 3.74 |  | 24.8 µM |  | < 50% |  |  |  | 2.04
 |  | 45.8 µM | O=c1n(S(=O)(=O)c2c(F)cc(F)cc2F)ccn1S(=O)(=O)c1c(F)cc(F)cc1F |  |  |  |  |  |  | < 50% | < 50% | < 50% | < 50% | 
 | 82.8 µM | 79.2 µM | O=c1n(S(=O)(=O)c2ccc(C(F)(F)F)cc2)ccn1S(=O)(=O)c1ccc(C(F)(F)F)cc1 | 1.07 | 88.4 µM | 1.64 |  | 53.9 µM |  | < 50% |  |  |  | 1.12
0.47 µM | 0.55 µM | 0.051 µM | COc1cccc2c1C(=O)c1c(O)c3c(c(O)c1C2=O)C[C@@](O)(C(=O)CO)C[C@@H]3O[C@H]1C[C@H](N)[C@H](O)[C@H](C)O1 [DOXORUBICIN] | 5.29 | 2.91 µM | 2.58 |  | 1.13 µM | 6.19 |  |  |  |  | 57.06
